In the library only some 3.5% were active in any assay of this set; here they are far more common.
MrgX1 antag: antagonists of human MrgX1 receptor; 1.3% of 310,000 active; Q96LB2; MRGX1-HEK293 calcium flux, Fluo-4, BAM8-22 antagonism; hits give low values; AID 588676; B-score at 10 µM;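 active = calcium-response B-score plate-corrected more than 3 library SD below zero, starting fluorescence within 5 deviations, no agonist response on first addition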;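 note: peak minus trough fluorescence over baseline after final BAM8-22 challenge near maximal dose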
Target sequence (Q96LB2 whole entry, looked up): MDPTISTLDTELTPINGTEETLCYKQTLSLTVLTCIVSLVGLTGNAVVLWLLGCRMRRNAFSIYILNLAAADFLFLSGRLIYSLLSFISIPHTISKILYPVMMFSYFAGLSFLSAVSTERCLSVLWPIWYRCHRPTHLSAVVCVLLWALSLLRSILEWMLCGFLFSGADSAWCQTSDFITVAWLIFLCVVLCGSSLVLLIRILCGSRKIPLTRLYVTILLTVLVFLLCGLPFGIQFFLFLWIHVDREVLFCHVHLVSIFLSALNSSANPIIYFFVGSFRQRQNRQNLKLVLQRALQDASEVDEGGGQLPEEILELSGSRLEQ
RGS4 pot: potentiators or activators of RGS4. HEK293 M3R/inducible RGS4, carbachol calcium flux Fluo4; hits give low values. B-score at 10 µM. 0.92% of 310,000 active;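 active = B-score of the integrated calcium signal more than 4 SD below the library mean, with starting fluorescence not abnormally high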;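 note: negative B-score means reduced calcium response which marks RGS4 activation or potentiation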
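Detection: kinetic calcium fluorescence imaging with Fluo4-AM dye, 2 µM / Material: HEK293 cells with stable M3R and inducible RGS4 / Schedule: recording 10 s baseline at 1 Hz, 100 s post-agonist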
RGS4 block: human RGS4 inhibition; HEK293 M3R/RGS4 inducible, Fluo-4 calcium flux; hits give high values; triggered by carbachol at its EC20; AID 463165; P49798; B-score at 10 µM; 0.45% of 310,000 active;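 active = B-score, a plate-corrected calcium signal, over three deviations above library mean, with baseline fluorescence within five deviations of library mean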;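 note: RGS4 expression induced by doxycycline in cells with stable M3 receptor; B-score is computed from the integrated fluorescence ratio over baseline after carbachol; higher B-score means a larger calcium signal and so more RGS4 inhibition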
Target sequence (P49798 whole entry, looked up): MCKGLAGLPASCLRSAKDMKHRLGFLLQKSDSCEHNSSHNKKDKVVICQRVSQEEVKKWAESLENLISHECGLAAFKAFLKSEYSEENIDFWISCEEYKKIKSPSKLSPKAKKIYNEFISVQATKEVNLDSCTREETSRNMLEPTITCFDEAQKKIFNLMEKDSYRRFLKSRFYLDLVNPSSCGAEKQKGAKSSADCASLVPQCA
MrgX1 allo act: human MrgX1 positive allosteric modulation, primary screen; Q96LB2; MrgX1-HEK293, Fluo-4 calcium flux, FDSS; hits give high values; B-score at 10 µM; 0.63% of 310,000 active; AID 588675;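 active = plate-corrected calcium response at least 3 library SD above typical, normal starting fluorescence, not activating the receptor alone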;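 note: compound read alongside a low EC10 to EC30 dose of BAM8-22 agonist; peak minus trough fluorescence over baseline measured at the second addition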
MrgX1 ag: agonists of human MrgX1 receptor; Q96LB2; B-score at 10 µM; 0.44% of 310,000 active; AID 588627; MrgX1-HEK293 cells, Fluo-4 calcium fluorescence, agonist mode; hits give high values;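 active = calcium response B-score plate-corrected fluorescence ratio at least 3 library SD, with starting fluorescence B-score inside 5 SD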
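Assay system: stable human MrgX1 HEK293 cell line. Quantity: 15,000 cells per well. Schedule: cells plated overnight, dye loaded 0.5 h 37 °C, 0.5 h room temperature. Detection: Fluo-4 NW calcium-flux fluorescence, kinetic read. Read-out basis: peak-minus-minimum fluorescence over baseline, converted to B scores. Control set: positive and negative control wells on each plate.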
MrgX1 allo conf: human MrgX1 positive allosteric modulation, re-confirmation | 13% of 1,200 active | MrgX1-HEK293, Fluo-4 calcium fluorescence, FDSS | activation (ratio percentage), % at 10 µM | shares compounds with MrgX1 allo act;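 active = ratio at least 3 SD above the weak peptide control, stable starting fluorescence, no direct agonism earlier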;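 note: compound followed by low BAM8-22 agonist challenge near EC20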
HEK293 Ca flux: activity in parental HEK293 cells lacking MrgX1 | shares compounds with MrgX1 antag | Fluo-4 calcium fluorescence, FDSS | fluorescence ratio F(max-min)/F0 at 10 µM | 2% of 4,000 active | AID 624111;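 active = duplicate-averaged calcium fluorescence ratio at least three times the standard deviation of buffer wells, a nonspecific response in parental cells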
HEK293 Ca counter: activity in parental HEK293 cells without MrgX1. shares compounds with MrgX1 antag. parental HEK293 calcium flux, Fluo-4 fluorescence ratio; hits give high values. AID 624114. fluorescence ratio F(max-min)/F0 at 10 µM. 0.4% of 4,000 active;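 active = calcium fluorescence ratio, averaged over duplicates, at least 3 SD of the buffer-well ratio, meaning a nonspecific response in receptor-free cells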;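 note: untransfected parental HEK293 lacking MrgX1 used as counterscreen for MrgX1 allosteric activators; fluorescence change taken during the second addition on a kinetic imager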
HEK293 Ca cntr2: counter-screen for MrgX1 activators: effect in parental HEK293 cells | Fluo-4 calcium fluorescence (FDSS); hits give high values | shares compounds with MrgX1 antag | fluorescence ratio F(max-min)/F0 at 10 µM | AID 624115 | 8.7% of 4,000 active;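 active = calcium fluorescence ratio at least three times the spread of buffer wells, meaning a non-specific response in parental cells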
An asterisk follows results filed as active; i = inactive; x = no result given.

SMILES | MrgX1 antag | RGS4 pot | RGS4 block | MrgX1 allo act | MrgX1 ag | MrgX1 allo conf | HEK293 Ca flux | HEK293 Ca counter | HEK293 Ca cntr2
Cc1ccc(S(=O)(=O)N2CCOCC2)cc1C(=O)OC(C)C(=O)c1ccccc1 (stereo not given) | i | i | i | i | i | x | x | x | x
O=c1c2ccccc2c(-c2n[nH]c(=S)o2)nn1Cc1ccccc1 | i | i | i | i | i | x | x | x | x
Cc1ccccc1NC(=O)c1sc2nc(N3CCOCC3)c3c(c2c1N)CCCC3 | i | i | i | 7.2* | i | i | i | i | i
CCCCCCn1c(C(C)NC(=O)c2ccco2)nc2ccccc21 (stereo not given) | i | i | i | 18* | i | i | i | i | i
CCOC(=O)c1cc2occc2n1CC(=O)N1CCOCC1 | i | i | i | i | i | x | x | x | x
N#CCSc1nnc(COc2ccc3ccccc3c2)o1 | i | i | i | 25* | i | i | i | i | i
COc1ccc(-c2cn[nH]c2-c2ccc(OC)cc2O)cc1 | i | i | i | 16* | i | 12%* | i | i | i
O=C1CC(c2ccco2)CC(O)=C1C=Nc1cc(Cl)ccc1O (stereo not given) | i | i | i | 10* | i | 41%* | i | i | i
O=C(NCCCN1CCCC1=O)c1cccc(S(=O)(=O)Nc2ccc(Br)cc2)c1 | i | i | i | i | i | x | x | x | x
COc1ccc(Nc2nc(C)c3ccccc3n2)cc1 | i | i | i | 15* | i | i | i | i | i
Nc1nc(Nc2ccccc2)nc2ccccc12 | i | i | i | i | i | x | x | x | x
CCOc1ccc(NS(=O)(=O)c2ccc(C(=O)N(C)CC(=O)Nc3ccc(C)cc3)cc2)cc1 | i | i | i | i | i | x | x | x | x
CCCC(C(=O)NC1CCCC1)N(C(=O)c1snc(C(N)=O)c1N)c1ccc(F)cc1 (stereo not given) | x | i | i | x | x | x | x | x | x
CCS(=O)(=O)c1nn2c(N)c(/C=C3/C=CC(=O)C(OC)=C3)c(=O)nc2s1 | i | i | i | 28* | i | i | i | i | 63*
Oc1ccc(NC(=S)Nc2ccc(O)cc2)cc1 | i | i | i | 10* | i | i | i | i | i
CC(=Nc1ccc(O)cc1)c1sc2ccccc2c1O | i | i | i | 39* | i | i | i | i | i
CCC(c1nnnn1Cc1cccs1)N1CCN(C(=O)c2ccco2)CC1 (stereo not given) | i | i | i | 7.1* | i | i | i | i | i
Cc1cc(C[n+]2cc(Br)ccc2N)c2ncccc2c1 | i | i | i | i | i | x | x | x | x
CN1CCc2c(sc(NC(=O)Cc3ccccc3)c2C(N)=O)C1 | i | i | i | i | i | x | x | x | x
Cc1cc(-c2ccc(S(=O)(=O)N3CCN(c4cccc(C)c4C)CC3)s2)on1 | i | i | i | i | i | x | x | x | x
COc1cc(C(=O)Nc2ccccc2C(=O)NCc2cccnc2)cc(OC)c1OC | i | i | i | 8.9* | i | i | i | i | i
CCc1cccc(OCC(=O)Nc2ccccc2N2CCCC2)c1 | i | i | i | 19* | i | i | i | i | i
CCOc1ccc(NC(=O)NC(=O)N(C(C)C)S(C)(=O)=O)cc1 | i | i | i | 10* | i | i | i | i | i
CC(NC(=S)Nc1c(Br)cccc1OC(F)F)C(C)(C)C (stereo not given) | i | i | i | i | i | x | x | x | x
CC12CCC(=O)N1C(C(=O)Nc1nc3ccc(Cl)cc3s1)CS2 (stereo not given) | i | i | i | 16* | i | i | i | i | i
SMILES | MrgX1 antag | RGS4 pot | RGS4 block | MrgX1 allo act | MrgX1 ag | MrgX1 allo conf | HEK293 Ca flux | HEK293 Ca counter | HEK293 Ca cntr2
Cc1ccc(S(=O)(=O)N2CCN(S(=O)(=O)N3CCC(C)CC3)CC2)cc1C | i | i | i | i | i | x | x | x | x
CCOC(=O)c1c(C)nc2c(c1-c1ccccc1)C(=O)c1ccccc1-2 | i | i | i | 9.3* | i | i | i | i | i
O=C(O)CN1CCCCC1 | i | i | i | 9.7* | i | i | i | i | i
CCN(CC)S(=O)(=O)c1cc(C(=O)Nc2ccc(Cl)cn2)ccc1C | i | i | i | 20* | i | 12%* | i | i | i
CNC(=O)CC1C(=O)N(c2ccc(Cl)cc2)C(=S)N1CCc1ccc(OC)c(OC)c1 (stereo not given) | i | i | i | 10* | i | i | i | i | i
Cc1ccc(Nc2c(-c3ccc(C)o3)nc3ncccn23)cc1 | i | i | i | i | i | x | x | x | x
CN(Cc1cnccn1)Cc1nc(Cc2ccccc2F)no1 | i | i | i | 10* | i | i | i | i | i
C=CCc1ccccc1Oc1cc(F)nc(N)n1 | i | i | i | 15* | i | 9.9%* | i | i | i
COc1cccc(C2=CC(c3ccc(OC)c(OC)c3OC)n3nnnc3N2)c1 (stereo not given) | i | i | i | i | i | x | x | x | x
CCOc1ccc(-c2nc(CCl)cs2)cc1OC | i | i | i | i | i | x | x | x | x
CNc1nc(Nc2ccc(C(C)=O)cc2)nc(OC(C(F)(F)F)C(F)(F)F)n1 | i | i | i | 8.6* | i | i | i | i | i
Cc1ccc(N2C(=O)C(F)(F)C2c2ccccc2)cc1 (stereo not given) | i | i | i | i | i | x | x | x | x
CCCSc1ccc([C@H]2N[C@@](C)(C(=O)OC)[C@H]3C(=O)N(C)C(=O)[C@@H]23)cc1 | i | i | i | i | i | x | x | x | x
COc1cc(N2N=C(c3ccccc3)CC2c2ccccc2)c(C=O)cc1C=O (stereo not given) | i | i | i | i | i | x | x | x | x
Cc1ccc(-c2[nH]ncc2C(=O)c2ccc(Br)cc2)c(O)c1 | i | i | i | 8.7* | i | i | i | i | i
CC(C)(C)C1CCc2c(C(=O)N/N=C/c3cccs3)csc2C1 (stereo not given) | i | i | i | i | i | x | x | x | x
Cc1ccccc1N1CCN(C2CCCN(C(=O)c3ccccn3)C2)CC1 (stereo not given) | i | i | i | i | i | x | x | x | x

High-throughput results (PubChem BioAssay)
